Experimental data: ChEMBL document CHEMBL2150901, “Synthesis and biological activity of tricyclic cycloalkylimidazo-, pyrimido- and diazepinopurinediones” (Eur J Med Chem, 2011)
Activity calls are given as the source filed them. The rule behind the calls is not given here.

Legend:
[1] = system: Mus musculus; assay: Anticonvulsant activity in F1 albino mouse assessed as protection against subcutaneous pentylenetetrazole-induced seizures at 300 mg/kg, ip after 4 hrs; format: functional, organism-based; parameters: dose 300 mg/kg
In short: (§1)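 Male albino F-1 mice (18–25 g), groups of 1–5 (rotorod 2–8). Compound given ip as a suspension in 0.5% methylcellulose at 30, 100 and 300 mg/kg. Seizures by maximal electroshock or subcutaneous pentylenetetrazole; neurotoxicity by rotorod. Read at 0.5 and 4 h, with some at 0.25, 1 and 2 h. Value is the minimum active dose, with protected (or toxic)/tested animals.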

[2] = system: Mus musculus; assay: Anticonvulsant activity in F1 albino mouse assessed as protection against maximal electroshock-induced seizures at 300 mg/kg, ip after 0.5 hrs; format: functional, organism-based; parameters: dose 300 mg/kg; in short: as §1
[3] = target: Adenosine receptor A2a (Homo sapiens, UniProt P29274); assay: Displacement of [3H]MSX-2 from human recombinant adenosine A2A receptor expressed in CHO cells; format: cell-based
Adenosine receptor A2a (Homo sapiens, UniProt P29274), sequence (P29274 whole entry): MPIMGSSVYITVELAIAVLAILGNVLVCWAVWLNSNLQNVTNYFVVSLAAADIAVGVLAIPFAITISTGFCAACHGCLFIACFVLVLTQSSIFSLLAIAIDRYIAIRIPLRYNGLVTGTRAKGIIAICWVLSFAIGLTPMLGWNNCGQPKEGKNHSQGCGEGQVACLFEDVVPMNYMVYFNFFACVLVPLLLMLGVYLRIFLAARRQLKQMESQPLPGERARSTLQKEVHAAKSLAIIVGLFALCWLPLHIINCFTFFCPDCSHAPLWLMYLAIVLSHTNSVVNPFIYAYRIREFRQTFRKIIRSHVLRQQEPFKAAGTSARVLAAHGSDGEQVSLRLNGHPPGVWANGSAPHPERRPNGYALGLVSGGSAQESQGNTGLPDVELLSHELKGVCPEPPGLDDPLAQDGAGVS

[4] = target: T1, Adenosine receptor A1 (Rattus norvegicus) (UniProt P25099); assay: Displacement of [3H]CCPA from adenosine A1 receptor in rat brain cortical membrane at 25 uM; format: cell membranes
T1 sequence (whole entry): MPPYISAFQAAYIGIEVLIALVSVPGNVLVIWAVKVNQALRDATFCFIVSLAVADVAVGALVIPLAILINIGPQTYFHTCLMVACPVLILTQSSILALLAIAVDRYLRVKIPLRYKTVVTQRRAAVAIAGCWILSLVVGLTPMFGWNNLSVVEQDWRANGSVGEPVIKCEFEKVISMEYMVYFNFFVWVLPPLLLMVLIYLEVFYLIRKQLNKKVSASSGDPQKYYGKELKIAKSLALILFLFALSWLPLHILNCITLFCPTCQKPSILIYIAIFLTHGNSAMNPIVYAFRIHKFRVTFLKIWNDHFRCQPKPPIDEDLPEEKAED

[5] = system: Mus musculus; assay: Neurotoxicity in F1 albino mouse assessed as minimal motor impairment at 300 mg/kg, ip after 0.5 hrs by rotorod test; format: toxicity, organism-based; parameters: dose 300 mg/kg, route intraperitoneal; details: in vivo; in short: as §1
[6] = target: T2, Adenosine receptor A3 (Homo sapiens) (UniProt P0DMS8); assay: Displacement of [3H]PSB-11 from human recombinant adenosine A3 receptor expressed in CHO cells at 10 uM; format: cell-based
T2 sequence (whole entry): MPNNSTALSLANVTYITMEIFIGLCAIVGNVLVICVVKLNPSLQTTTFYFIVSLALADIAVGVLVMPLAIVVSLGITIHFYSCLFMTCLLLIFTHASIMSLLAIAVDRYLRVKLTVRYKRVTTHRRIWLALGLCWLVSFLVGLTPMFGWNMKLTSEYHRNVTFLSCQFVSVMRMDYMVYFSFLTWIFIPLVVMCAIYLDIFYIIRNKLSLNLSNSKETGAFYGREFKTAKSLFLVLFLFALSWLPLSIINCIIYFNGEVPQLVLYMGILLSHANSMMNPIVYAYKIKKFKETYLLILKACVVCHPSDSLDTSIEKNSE
In short: (§2)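 CHO cell membranes expressing the human receptor. Radioligands: A1 [3H]CCPA; A2B [3H]ZM241385 or [3H]PSB-603; A3 [3H]PSB-11. […] Potent compounds run at 6–7 concentrations spanning 3 orders of magnitude; Ki ± SEM.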

[7] = system: Mus musculus; assay: Anticonvulsant activity in F1 albino mouse assessed as protection against maximal electroshock-induced seizures at 300 mg/kg, ip after 1 hr; format: functional, organism-based; parameters: dose 300 mg/kg; in short: as §1
[8] = target: T3, Adenosine receptor A1 (Rattus norvegicus, UniProt P25099); assay: Displacement of [3H]CCPA from adenosine A1 receptor in rat brain cortical membrane; format: cell membranes
T3 sequence (P25099 whole entry): T1 sequence (whole entry)

[9] = target: T4, Adenosine receptor A2b (Homo sapiens) (UniProt P29275); assay: Displacement of [3H]PSB-603 from human recombinant adenosine A2B receptor expressed in CHO cells at 10 uM; format: cell-based; in short: as §2
T4 sequence (whole entry): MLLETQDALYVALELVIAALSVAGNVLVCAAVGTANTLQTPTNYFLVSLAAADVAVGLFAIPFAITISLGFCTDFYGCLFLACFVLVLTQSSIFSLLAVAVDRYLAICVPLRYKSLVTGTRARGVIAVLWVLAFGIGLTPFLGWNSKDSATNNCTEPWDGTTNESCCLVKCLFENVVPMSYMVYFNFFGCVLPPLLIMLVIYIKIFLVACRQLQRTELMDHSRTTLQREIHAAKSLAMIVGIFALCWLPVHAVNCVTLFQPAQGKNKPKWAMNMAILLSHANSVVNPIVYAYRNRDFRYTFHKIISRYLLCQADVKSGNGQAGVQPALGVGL

[10] = target: Adenosine receptor A2a (Rattus norvegicus, UniProt P30543); assay: Displacement of [3H]MSX-2 from adenosine A2A receptor in rat brain striatal membrane; format: cell membranes
Adenosine receptor A2a (Rattus norvegicus, UniProt P30543), sequence (P30543 whole entry): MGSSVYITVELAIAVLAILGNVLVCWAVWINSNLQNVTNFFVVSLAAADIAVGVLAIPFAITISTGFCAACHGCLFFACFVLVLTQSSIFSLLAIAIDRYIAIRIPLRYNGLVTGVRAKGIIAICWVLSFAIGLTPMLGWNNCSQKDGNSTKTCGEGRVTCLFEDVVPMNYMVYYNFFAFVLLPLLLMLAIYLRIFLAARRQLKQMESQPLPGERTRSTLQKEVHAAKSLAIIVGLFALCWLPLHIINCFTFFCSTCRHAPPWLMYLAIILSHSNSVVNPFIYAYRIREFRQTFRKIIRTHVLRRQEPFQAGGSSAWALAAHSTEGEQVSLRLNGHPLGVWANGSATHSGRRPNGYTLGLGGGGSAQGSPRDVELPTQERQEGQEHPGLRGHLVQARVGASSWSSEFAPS

[11] = system: Mus musculus; assay: Anticonvulsant activity in F1 albino mouse assessed as protection against maximal electroshock-induced seizures at 300 mg/kg, ip after 0.25 hrs; format: functional, organism-based; parameters: dose 300 mg/kg; in short: as §1
[12] = system: Mus musculus; assay: Neurotoxicity in F1 albino mouse assessed as minimal motor impairment at 300 mg/kg, ip after 0.25 hrs by rotorod test; format: toxicity, organism-based; parameters: dose 300 mg/kg, route intraperitoneal; details: in vivo; in short: as §1
[13] = target: T5, Adenosine receptor A3 (Homo sapiens, UniProt P0DMS8); assay: Displacement of [3H]PSB-11 from human recombinant adenosine A3 receptor expressed in CHO cells; format: cell-based
T5 sequence (P0DMS8 whole entry): T2 sequence (whole entry)

[14] = species on record: Rattus norvegicus; assay: Selectivity ratio of Ki for adenosine A1 receptor in rat brain cortical membrane to Ki for adenosine A2A receptor in rat brain striatal membrane; format: cell membranes
In short: (§3)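 Ki ratios from radioligand competition binding. Rat A1 used brain cortical membranes and rat A2A used brain striatal membranes. Human A1 and A2A used membranes of CHO cells expressing the receptors. A1 radioligand [³H]CCPA; A2A radioligand [³H]MSX-2. Potent compounds were tested at 6–7 concentrations spanning 3 orders of magnitude.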

[15] = system: Mus musculus; assay: Neurotoxicity in F1 albino mouse assessed as minimal motor impairment at 300 mg/kg, ip after 4 hrs by rotorod test; format: toxicity, organism-based; parameters: dose 300 mg/kg, route intraperitoneal; details: in vivo; in short: as §1
[16] = target: T6, Adenosine receptor A1 (Homo sapiens, UniProt P30542); assay: Displacement of [3H]CCPA from human recombinant adenosine A1 receptor expressed in CHO cells; format: cell-based
T6 sequence (P30542 whole entry): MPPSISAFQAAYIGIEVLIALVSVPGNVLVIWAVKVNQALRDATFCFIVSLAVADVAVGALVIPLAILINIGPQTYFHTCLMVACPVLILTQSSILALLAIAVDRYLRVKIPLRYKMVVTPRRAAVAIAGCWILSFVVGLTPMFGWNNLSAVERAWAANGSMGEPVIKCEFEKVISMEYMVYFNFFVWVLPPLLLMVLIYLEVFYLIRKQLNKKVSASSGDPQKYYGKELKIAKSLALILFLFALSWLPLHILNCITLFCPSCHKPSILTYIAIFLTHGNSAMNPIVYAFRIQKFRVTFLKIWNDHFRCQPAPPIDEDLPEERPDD

[17] = system: Mus musculus; assay: Anticonvulsant activity in F1 albino mouse assessed as protection against maximal electroshock-induced seizures at 300 mg/kg, ip after 4 hrs; format: functional, organism-based; parameters: dose 300 mg/kg; in short: as §1
[18] = system: Mus musculus; assay: Anticonvulsant activity in F1 albino mouse assessed as protection against subcutaneous pentylenetetrazole-induced seizures at 300 mg/kg, ip after 0.25 hrs; format: functional, organism-based; parameters: dose 300 mg/kg; in short: as §1
[19] = target: T7, Adenosine receptor A2b (Homo sapiens, UniProt P29275); assay: Displacement of [3H]PSB-603 from human recombinant adenosine A2B receptor expressed in CHO cells; format: cell-based; in short: as §2
T7 sequence (P29275 whole entry): T4 sequence (whole entry)

[20] = system: Mus musculus; assay: Anticonvulsant activity in F1 albino mouse assessed as protection against subcutaneous pentylenetetrazole-induced seizures at 300 mg/kg, ip after 0.5 hrs; format: functional, organism-based; parameters: dose 300 mg/kg; in short: as §1
[21] = target: T8, Adenosine receptor A1 (Homo sapiens) (UniProt P30542); assay: Displacement of [3H]CCPA from human recombinant adenosine A1 receptor expressed in CHO cells at 10 uM; format: cell-based; in short: as §2
T8 sequence (whole entry): T6 sequence (P30542 whole entry)

[22] = system: Mus musculus; assay: Anticonvulsant activity in F1 albino mouse assessed as protection against subcutaneous pentylenetetrazole-induced seizures at 300 mg/kg, ip after 1 hr; format: functional, organism-based; parameters: dose 300 mg/kg; in short: as §1
[23] = system: CHO; assay: Selectivity ratio of Ki for human recombinant adenosine A2A receptor expressed in CHO cells to Ki for adenosine A2A receptor in rat brain striatal membrane; format: cell-based; in short: as §3
[24] = system: Mus musculus; assay: Neurotoxicity in F1 albino mouse assessed as minimal motor impairment at 300 mg/kg, ip after 1 hr by rotorod test; format: toxicity, organism-based; parameters: dose 300 mg/kg, route intraperitoneal; details: in vivo; in short: as §1

Compound	Activity [1]	Activity [2]	Ki [3] [µM]	inhibition [4] [%]	Activity [5]	inhibition [6] [%]	Activity [7]	Ki [8] [µM]	inhibition [9] [%]	Ki [10] [µM]	Activity [11]	Activity [12]	Ki [13] [µM]	Ratio Ki [14]	Activity [15]	Activity [17]	Activity [18]	Activity [20]	Activity [22]	Activity [24]	other results
CC(=O)O[C@H]1CC[C@H](N2CCCn3c2nc2c3c(=O)n(C)c(=O)n2C)CC1	inactive	inactive	21.9	5	Non-toxic	27	inactive	> 10	0	6.2	inactive	Non-toxic	> 10	> 2	Non-toxic	inactive	inactive	inactive	inactive	Non-toxic	Ki [16]: > 10 µM; Ki [19]: > 10 µM; inhibition [21]: 5%; Ratio Ki [23]: 3
CC1CCCCC1N1CCCn2c1nc1c2c(=O)n(C)c(=O)n1C (mixture of isomers)	inactive	inactive	–	31	Non-toxic	–	inactive	> 25	–	1.08	inactive	Non-toxic	–	> 23	Non-toxic	inactive	inactive	inactive	inactive	Non-toxic	–
Cn1c(=O)c2c(nc3n2CCN3CC2CCCCC2)n(C)c1=O	inactive	inactive	–	41	Non-toxic	–	inactive	≥ 25	–	2	inactive	Non-toxic	–	> 13	Non-toxic	inactive	inactive	inactive	inactive	Non-toxic	–
Cn1c(=O)c2c(nc3n2CCCN3C2CCC2)n(C)c1=O	inactive	inactive	0.847	39	Non-toxic	5	inactive	≥ 10	21	1.93	inactive	Non-toxic	> 10	> 5	Non-toxic	inactive	inactive	inactive	inactive	Non-toxic	Ki [16]: 10.3 µM; Ki [19]: > 10 µM
